Hits are enriched below; roughly 4.6% of the tested compounds scored in any of these assays.
OX1R antag-1 – OX1R (HCRTR1) antagonists, primary screen, fluorescence, CHO/OX1R cells, Fluo-8 calcium, orexin A. Orexin/Hypocretin receptor type 1 (Homo sapiens), O43613. Fluo-8 calcium fluorescence. inhibition, % at 5 µM. 330,000 tested, 0.43% active. AID 434989, 2010;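 active means inhibition above its plate's threshold, mean inhibition of all tested compounds on the plate plus 3 SD, cut at about 37% in these data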;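 further: 0% = orexin A challenge wells and 100% = SB-334867-A antagonist wells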
CHO parental Ca – ATP-evoked calcium signal inhibitors, parental CHO, primary screen, counter-screen for OX1R antagonist project, cell-based, fluorescence, Fluo-8 calcium dye. parental CHO-K1, ATP-induced calcium, Fluo-8 fluorescence. inhibition, % at 5.6 µM. 330,000 tested, 0.63% active;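 active means inhibition above that plate's mean sample inhibition plus 3 SD, cut at about 26% in these data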;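 further: 0% = ATP-challenged DMSO wells and 100% = DMSO wells without ATP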
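Test system: parental CHO cells; detection: calcium-sensitive Fluo-8 fluorescence; evaluation: percent inhibition of calcium signal; also added: ATP as calcium-mobilizing challenge; repeats: one well per compound; control set: ATP-challenged DMSO wells low, unchallenged DMSO wells high; compound: single nominal dose of 5.6 µM per compound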
TAAR1 ag – human TAAR1 agonists, primary screen, Fluo-8 calcium fluorescence, CHO RD-HGA16 cells | vehicle wells 0%, saturating PEA agonist 100% | AID 624467, 2012 | 360,000 tested, 0.99% active | activation, % at 3 µM;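 active means activation above the mean activation of all test compounds in the run plus 3 SD, cut at about 38% in these data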
Target sequence (Q96RJ0 whole entry, looked up): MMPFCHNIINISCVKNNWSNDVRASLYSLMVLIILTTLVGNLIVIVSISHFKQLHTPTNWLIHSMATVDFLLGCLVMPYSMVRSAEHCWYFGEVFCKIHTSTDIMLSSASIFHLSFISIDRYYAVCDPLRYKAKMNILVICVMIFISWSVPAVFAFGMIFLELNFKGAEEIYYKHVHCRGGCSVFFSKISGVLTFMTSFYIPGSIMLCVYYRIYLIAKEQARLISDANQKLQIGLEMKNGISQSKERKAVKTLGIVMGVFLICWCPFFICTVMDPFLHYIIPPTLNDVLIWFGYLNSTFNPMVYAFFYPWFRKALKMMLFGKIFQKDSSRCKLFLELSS
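System: CHO-derived RD-HGA16 cells with stable Gα16 and human TAAR1 / Times: 17-24 h plating, Fluo-8 75 min 37 °C, 30 min RT / Technique: calcium-sensitive Fluo-8 signal, excitation 470-495, emission 515-575 nm / Measure: % activation relative to PEA EC100 response / Benchmarks: DMSO and PEA EC100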
OX1R antag-2 – antagonists of human orexin 1 receptor (OX1R). AID 485270, 2010. Orexin/Hypocretin receptor type 1 (Homo sapiens), O43613. inhibition, % at 6.6 µM. 330,000 tested, 1.8% active. OX1R-expressing cells, FRET antagonist read-out; in the data active means inhibition mostly above about 38%, no sharp cut-off; inactive means mostly below about 40%;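 further: 0% = agonist challenge alone and 100% = reference antagonist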
GPR7 antagonist – GPR7 receptor antagonists, primary screen, cell-based, fluorescence, single concentration | inhibition, % at 4.4 µM | 290,000 tested, 1.1% active | GPR7-expressing cells, fluorescence antagonist assay; in the data active means inhibition above about 16%, passing the limit was not always enough;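 further: cells stimulated with the agonist NPW; 0% = agonist with vehicle and 100% = vehicle without agonist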
Target sequence (P48145 whole entry, looked up): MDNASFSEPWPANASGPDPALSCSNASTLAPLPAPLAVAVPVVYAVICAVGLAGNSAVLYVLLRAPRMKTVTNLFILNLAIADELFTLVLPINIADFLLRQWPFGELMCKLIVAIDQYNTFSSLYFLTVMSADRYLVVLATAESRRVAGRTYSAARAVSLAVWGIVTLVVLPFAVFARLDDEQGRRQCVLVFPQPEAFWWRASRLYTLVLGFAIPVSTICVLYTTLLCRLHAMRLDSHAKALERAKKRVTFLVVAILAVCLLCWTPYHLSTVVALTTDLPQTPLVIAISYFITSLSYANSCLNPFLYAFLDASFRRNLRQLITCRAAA
TAAR1 antagonist – human TAAR1 antagonists, primary screen, Fluo-8 calcium fluorescence, CHO RD-HGA16 cells | 360,000 tested, 1.5% active | AID 624466, 2012 | Trace amine-associated receptor 1 (Homo sapiens), Q96RJ0 | antagonist | inhibition, % at 3 µM;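 active means inhibition above a per-plate cutoff, the mean inhibition of test compounds on that plate plus 3 SD, cut at about 49% in these data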;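 further: 0% = DMSO plus EC80 beta-PEA response and 100% = DMSO alone without agonist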
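Test system – hTAAR1-expressing CHO RD-HGA16 cells, Gα16-coupled · Also added – β-PEA at EC80 concentration, post-compound challenge · Compound – 3 µM, single point · Incubation – dye loading 75 min at 37 °C, then 30 min room temperature · Measured by – Fluo-8 intracellular calcium dye fluorescence, real-time kinetic reads · Benchmarks – vehicle and agonist controls · Replicates – singlicate, one well per test compound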
OX1R Fluo8 conf – OX1R (HCRTR1) antagonists, confirmation, fluorescence, CHO/OX1R cells, Fluo-8 calcium, orexin A; inhibition, % at 5 µM; shares compounds with OX1R antag-1; AID 492963, 2010; orexin A calcium Fluo-8 fluorescence; 1,100 tested, 38% active; in the data active means inhibition above about 29%;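 further: 0% = agonist challenge alone and 100% = reference antagonist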
CHO Ca triplic – ATP-evoked calcium inhibition in parental CHO, counter-screen for OX1R antagonist project, cell-based, fluorescence, CHO-K1, triplicate; shares compounds with OX1R antag-1; ATP-induced calcium, Fluo-8 fluorescence; inhibition, % at 5.6 µM; 1,100 tested, 9.3% active; AID 492965, 2010;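 active means inhibition above a per-plate limit, the mean inhibition of that plate's test compounds plus 3 SD, cut at about 25% in these data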;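 further: 0% = ATP challenge with DMSO and 100% = DMSO without ATP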
* = called active by the depositor; . = no result given.

SMILES | OX1R antag-1 | CHO parental Ca | TAAR1 ag | OX1R antag-2 | GPR7 antagonist | TAAR1 antagonist | OX1R Fluo8 conf | CHO Ca triplic
Cc1ccccc1C(=O)Nc1ccc(C(=O)N/N=C/c2ccc(F)cc2)cc1 | -4 | 12 | 12 | 8 | 5 | 34 | . | .
C[C@H]1CN([C@@H](C)CO)C(=O)Cc2cc(NC(=O)CCC(F)(F)F)ccc2O[C@H]1CN(C)S(=O)(=O)c1ccc(Cl)cc1 | -36 | -36 | 13 | 10 | . | 7 | . | .
C=CCN1C(c2cccc(C(F)(F)F)c2)=CS/C1=C(\C#N)c1nnc(N2CCOCC2)n1-c1ccccc1 | . | . | 6 | . | . | 9 | . | .
O=C(/C(C=Nc1ccc(Br)cc1)=C(/O)c1ccco1)C(F)(F)F | -11 | -14 | 18 | 2 | -3 | -11 | . | .
COC(=O)c1sccc1NC(=O)c1cc(-c2cc(C)ccc2C)nc2ccccc12 | -14 | -26 | 6 | 9 | 4 | 16 | . | .
COc1cc(/C=N/n2cnc3c(sc4nc(C)cc(C)c43)c2=O)ccc1O | -8 | -7 | . | 7 | -15 | . | . | .
CC(=O)Nc1ccc(C2=NNC(=Nc3cccc(S(=O)(=O)N(C)C)c3)SC2)cc1 | 34* | -9 | . | 14 | 0 | . | 38* | -3
COCCN(C(=O)CNC(=O)c1ccco1)C(C(=O)NC1CCCCC1)c1cccs1 (stereo not drawn) | -18 | -19 | 2 | -5 | -8 | -11 | . | .
CC(C)C(NC(=S)NCc1ccccc1)C(=O)O (stereo not drawn) | 31 | -8 | 0 | 16 | -5 | -5 | -2 | 11
CC(NCC(=O)Nc1cc(S(=O)(=O)N2CCCCCC2)ccc1Cl)c1ccccc1 (stereo not drawn) | 27 | 22 | 3 | 24 | -22 | 13 | 28 | 26*
Cc1ccccc1NC(=O)c1cc2ccccc2o1 | -16 | -8 | 1 | -5 | -11 | 2 | . | .
O=C(Nc1ccccc1Br)c1cc[n+]([O-])cc1 | -19 | -4 | 3 | 20 | -9 | -1 | . | .
CCOC(=O)/C=c1\s/c(=C\c2ccc3c(c2)OCCO3)c(=O)n1CC(=O)NCC1CCCO1 (stereo not drawn) | 103* | -11 | 7 | 16 | 8 | -16 | 8 | -11
C=CCOc1cccc(C(=O)N2CCCC(Nc3ccc(F)cc3)C2)c1 (stereo not drawn) | -18 | -17 | 4 | 26 | -1 | -9 | . | .
Cc1cc(C)c2sc(N(CCCN(C)C)C(=O)COc3ccc(Cl)cc3)nc2c1 | -8 | 7 | 35 | 14 | 9 | 20 | . | .
O=C(COC(=O)c1cccc(S(=O)(=O)N2CCOCC2)c1)NCCc1ccccc1 | -24 | -9 | 1 | 18 | -24 | -4 | . | .
CC(=O)n1cc([C@@H]2C=C(C(=O)NCc3ccccc3)O[C@H](OCc3ccc(CO)cc3)C2)c2ccccc21 | 41 | 7 | 22 | 23 | . | 62* | 17 | 1
COC(=O)c1ccc2c(c1)C(C)(C)C(/C=C/c1ccccc1O)=[N+]2C | 33 | 21 | 24 | 31 | 15 | 36 | 57* | 46*
COc1ccc(C2NC3=C(CCC3)C3(C#N)C4(N=C(N)C23C#N)OCCO4)cc1 (stereo not drawn) | 36 | -8 | 9 | 40 | 2 | 13 | 3 | -1
O=c1c2ccccc2nc2c3ccccc3c(NCc3cccnc3)nn12 | -16 | -19 | 4 | 56 | -8 | -15 | . | .
Cc1nnc(SCC(=O)Nc2ccc3c(c2)OCO3)n(N)c1=O | 2 | -10 | 0 | 18 | -11 | 5 | . | .
CC(C)Oc1ccc(OCCSc2nc3ccccc3n2CC(=O)O)cc1 | -8 | -7 | 3 | 9 | -4 | 2 | . | .
Cc1nc2c(ncn2-c2ccccc2)c(=O)n1NC(=O)CN1CCN(C)CC1 | -18 | -20 | 16 | 11 | 6 | -16 | . | .
O=C(Nc1ccc2oc(-c3ccccc3)nc2c1)c1ccncc1 | -9 | -2 | 10 | 18 | 7 | 1 | . | .
CCc1nccn1S(=O)(=O)c1ccc2ccc(C)cc2c1 | 56* | -11 | 7 | 16 | -7 | -11 | 4 | 3
SMILES | OX1R antag-1 | CHO parental Ca | TAAR1 ag | OX1R antag-2 | GPR7 antagonist | TAAR1 antagonist | OX1R Fluo8 conf | CHO Ca triplic
Cc1ccc(SC2=C[C@@]3(O)CC[C@@H](O)[C@@](Sc4ccc(C)cc4)(C2=O)[C@H]3O)cc1 | . | . | -1 | . | . | -12 | . | .
O=C(Nc1ccc(Br)cc1)c1cccc(N2C(=O)C3C4C=CC(C4)C3C2=O)c1 (stereo not drawn) | -34 | -18 | 10 | 16 | -3 | 37 | . | .
O=C(c1ccc(S(=O)(=O)Nc2ccc(F)cc2)cc1)N1CCN(c2ccccn2)CC1 | 34 | 16 | 34 | 52 | 5 | 29 | 49* | 14
COc1cccc(NC(=O)Cc2nc(-c3ccccc3)sc2-c2ccc(C)cc2)c1 | -20 | -16 | 5 | 21 | 2 | 4 | . | .
COc1ccc(C(C)=O)c2c(O)cccc12 | 32 | -8 | 4 | 61 | -14 | -4 | 14 | -4
CCN(C(=O)COC(=O)c1ccc(F)c(S(=O)(=O)N2CCOCC2)c1)C1CCS(=O)(=O)C1 (stereo not drawn) | -7 | -14 | 2 | 10 | -6 | -13 | . | .
CS(=O)(=O)N1CCC(C(=O)NCc2ccc(Cl)cc2Cl)CC1 | -13 | 2 | 4 | 18 | -20 | -3 | . | .
O=C(Nc1cc([N+](=O)[O-])ccc1Cl)C(Sc1ccccc1)c1ccccc1 (stereo not drawn) | -18 | -11 | 0 | 16 | -3 | 22 | . | .
COc1ccc(-c2ccc(C(=O)Nc3cccc(C(F)(F)F)c3)c3occc23)c(C)c1 | . | . | 5 | . | . | 10 | . | .
O=c1c2ccccc2nc(/C=C/c2cccnc2)n1Cc1ccccc1 | . | . | 8 | . | 0 | 0 | . | .
CC(=O)OCCCNc1cc(Sc2ccc(Cl)cc2)c2nonc2c1[N+](=O)[O-] | 16 | 2 | 3 | 9 | -10 | -11 | . | .
CCN1C/C(=C/c2ccc(N3CCOCC3)cc2)C(=O)/C(=C/c2ccc(N3CCOCC3)cc2)C1 | 46 | 34 | 25 | 31 | -16 | 40 | 34* | 34*
CCCCc1c(-c2ccccc2OC)ncn1Cc1ccccc1 | . | . | 4 | . | . | 18 | . | .
O=C(CNc1cccc(S(=O)(=O)N2CCCC2)c1)Nc1ccc(C(F)(F)F)cc1 | 25 | 20 | 19 | 20 | . | 18 | 4 | 12
